We go through 20 molecules from ChEMBL document CHEMBL1125042, “Hypolipidemic activity of rifamycin derivatives” (J Med Chem, 1990).

A word on the MIC: it is the lowest concentration found to suppress growth. One may read the IC50 as the concentration that inhibits the measured activity by half. High values mean a need for much substance, low ones inhibition by little substance.

In brackets after ≈: the same amount, converted by molar mass.

Test [1] has as its system Rattus norvegicus. The experiment in a line: Hypolipidemic activity was determined in male rats, and low-density lipoprotein level was determined at 10 mg/kg. It counts as functional. An outline of the steps: (§1)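 Male Wistar rats (200–230 g), eight per group, were dosed orally in PEG 400 at 8 a.m. for 4 days, plus a second dose at 4 p.m. on day 4. Rats were fasted 16 h and killed 16 h after the last dose. Sera from pairs of rats were pooled. LDL (up to 1.040 g/cm³) was separated by ultracentrifugation and the HDL infranatant taken. Cholesterol was measured enzymatically. Results are % versus vehicle control, mean ± SEM of four pools, Student's t test.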

Test [2] relates to Rattus norvegicus. The experiment in a line: Tested for hypolipidemic activity in male rats, cholesterol was determined in serum at 10 mg/kg. It counts as functional. An outline of the steps: (§2)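 Groups of eight male Wistar rats (200–230 g) dosed orally in PEG 400, either daily for 7 days (killed 24 h after the last dose) or for 4 days with a second dose on day 4 (killed 16 h later). Fasted 16 h. Paired sera pooled, lipoproteins separated by ultracentrifugation (1.006 and 1.040 g/cm³), HDL taken as the infranatant. Cholesterol measured enzymatically; % vs vehicle, mean ± SEM of four pools.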

Another test relates to Staphylococcus aureus. Put plainly: Antibacterial activity against Staphylococcus aureus 10B. It counts as functional. An outline of the steps:
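Agar dilution on DST agar with 2-fold drug dilutions. Inoculum of 10⁴ viable S. aureus 10B was taken from liquid-nitrogen stock, thawed 30 min and not subcultured. It was applied by multipoint replicator and incubated overnight at 37 °C. MIC is the lowest concentration inhibiting growth relative to control cultures.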

Test [3] deals with Rattus norvegicus. The experiment in a line: Hypolipidemic activity was determined in male rats, and high-density lipoprotein level was determined at 10 mg/kg. The class given is functional. The procedure, abridged:
as §1

Test [4] has as its system Rattus norvegicus. Put plainly: Tested for hypolipidemic activity in male rats, cholesterol was determined in serum at 20 mg/kg. The class given is functional. An outline of the steps: as §2
The test system of test [5] is Rattus norvegicus. Put plainly: Hypolipidemic activity was determined in male rats, and low-density lipoprotein level was determined at 20 mg/kg. It counts as functional. An outline of the steps:
as §1

In test [6] the test system is Rattus norvegicus. The experiment in a line: Hypolipidemic activity was determined in male rats, and high-density lipoprotein level was determined at 20 mg/kg. The class given is functional. An outline of the steps: as §1
The nature of test [7]: Inhibitory activity against RNA polymerase was determined. Details: species or system Escherichia coli. The procedure, abridged: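 E. coli DNA-dependent RNA polymerase inhibition measured in vitro on ether-extracted, permeabilized E. coli cells.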

Consider `COC1/C=C/OC2(C)Oc3c(C)c(O)c4c(O)c(c(N5CCN(Cc6c(C)cc(C)cc6C)CC5)c(O)c4c3C2=O)NC(=O)/C(C)=C\C=C\C(C)C(=O)C(C)C(O)C(C)C(OC(C)=O)C1C` (stereo not drawn), for which the Activity in the test on Rattus norvegicus [1] is 1%; in the test with Rattus norvegicus [2] it was -11%; with Rattus norvegicus [3] it was -15%. The molecule also returned an MIC against Staphylococcus aureus of 64 µg/mL (≈ 70.2 µM).

On to `COC1/C=C/OC2(C)Oc3c(C)c(O)c4c(O)c(c(N5CCN(Cc6c(C)cc(C)cc6C)CC5)c(O)c4c3C2=O)NC(=O)/C(C)=C\C=C\C(C)C(O)C(C)C(=O)C(C)C(OC(C)=O)C1C` (stereo not drawn), for which the Activity in the test on Rattus norvegicus [1] was -1%; in the test on Rattus norvegicus [2] it was -18%; with Rattus norvegicus [3] it was -23%. In the test with Staphylococcus aureus, this molecule came in with an MIC of 2 µg/mL (≈ 2.19 µM).

Consider `COC1/C=C/OC2(C)Oc3c(C)c(O)c4c(O)c(c(N5CCC(CC6CCCCC6)CC5)c(O)c4c3C2=O)NC(=O)/C(C)=C\C=C\C(C)C(O)C(C)C(O)C(C)C(OC(C)=O)C1C` (stereo not drawn), for which it took 1 µg/mL (≈ 1.14 µM) to inhibit growth with Staphylococcus aureus (MIC). Besides, the Activity in the test with Rattus norvegicus [4] is listed as -62%; in the test with Rattus norvegicus [5], -31%; in the test on Rattus norvegicus [6] it was -67%.

Consider `COC1/C=C/OC2(C)Oc3c(C)c(OC(=O)C(C)(C)C)c4c(c3C2=O)C(=O)C(N2CCN(Cc3c(C)cc(C)cc3C)CC2)=C(NC(=O)/C(C)=C\C=C\C(C)C(O)C(C)C(O)C(C)C(OC(C)=O)C1C)C4=O` (stereo not drawn), for which it took 0.5 µg/mL (≈ 0.502 µM) to inhibit growth in the test on Staphylococcus aureus (MIC). The Activity in the test with Rattus norvegicus [4] is -48%; with Rattus norvegicus [5] it was -32%; in the test on Rattus norvegicus [6], -53%.

`CCOC(=O)C1CCN(c2c3c(O)c4c(O)c(C)c5c(c4c2O)C(=O)C(C)(O/C=C/C(OC)C(C)C(OC(C)=O)C(C)C(O)C(C)C(O)C(C)/C=C/C=C(/C)C(=O)N3)O5)CC1` (stereo not drawn): the MIC in the test with Staphylococcus aureus was < 0.1 µg/mL. For the same molecule, the figures for the Activity in the test on Rattus norvegicus [4], with Rattus norvegicus [5] and in the test with Rattus norvegicus [6] were -16%, 5% and -16%, respectively.

For `COC1/C=C/OC2(C)Oc3c(C)c(O)c4c(O)c(c(N5CCN(Cc6c(C)cc(C)cc6C)CC5)c(O)c4c3C2=O)NC(=O)/C(C)=C\C=C\C(C)C(OC(C)=O)C(C)C(OC(C)=O)C(C)C(OC(C)=O)C1C` (stereo not drawn), the Activity is given as -19% in the test with Rattus norvegicus [1], -24% in the test with Rattus norvegicus [2] and -24% in the test with Rattus norvegicus [3]. The molecule also gave an MIC with Staphylococcus aureus of 4 µg/mL (≈ 4.01 µM).

`COC1CCOC2(C)Oc3c(C)c(O)c4c(O)c(c(N5CCN(Cc6c(C)cc(C)cc6C)CC5)c(O)c4c3C2=O)NC(=O)C(C)CCCC(C)C(O)C(C)C(O)C(C)C(OC(C)=O)C1C` (stereo not drawn): the figures for the Activity in the test on Rattus norvegicus [1], in the test with Rattus norvegicus [2] and in the test with Rattus norvegicus [3] were -32%, -30% and -27%, respectively. In the test on Staphylococcus aureus, this molecule displayed an MIC of 2 µg/mL (≈ 2.17 µM). For the same molecule, the IC50 in test [7] was determined as 8 µg/mL (≈ 8.69 µM).

On to `COC1/C=C/OC2(C)Oc3c(C)c(O)c4c(O)c(c(N5CCC(C6CCCC6)CC5)c(O)c4c3C2=O)NC(=O)/C(C)=C\C=C\C(C)C(O)C(C)C(O)C(C)C(OC(C)=O)C1C` (stereo not drawn), for which the MIC in the test on Staphylococcus aureus is < 0.1 µg/mL. The figures for the Activity in the test on Rattus norvegicus [4], in the test on Rattus norvegicus [5] and with Rattus norvegicus [6] were -42%, -41% and -40%, respectively.

In the case of `COC1/C=C/OC2(C)Oc3c(C)c(O)c4c(O)c(c(N5CCC(C(C)(C)C)CC5)c(O)c4c3C2=O)NC(=O)/C(C)=C\C=C\C(C)C(O)C(C)C(O)C(C)C(OC(C)=O)C1C` (stereo not drawn), in the test with Staphylococcus aureus, the MIC was < 0.1 µg/mL. Further, the Activity in the test on Rattus norvegicus [4] is -51%; in the test with Rattus norvegicus [5], -52%; in the test with Rattus norvegicus [6] it was -48%.

With `CC(=O)OC1C(C)C2/C=C/OC3(C)Oc4c(C)c(O)c5c(O)c(c(N6CCN(Cc7c(C)cc(C)cc7C)CC6)c(O)c5c4C3=O)NC(=O)/C(C)=C\C=C\C(C)C(O)C(C)C(O2)C1C` (stereo not drawn), the Activity in the test with Rattus norvegicus [1] is given as -9%; in the test on Rattus norvegicus [2], 0%; in the test with Rattus norvegicus [3] it was -4%. In addition, the MIC in the test on Staphylococcus aureus is > 128 µg/mL. In addition, the IC50 in test [7] was > 100 µg/mL.

For the molecule `CCCCCCCCCCCCN1CCN(c2c3c(O)c4c(O)c(C)c5c(c4c2O)C(=O)C(C)(O/C=C/C(OC)C(C)C(OC(C)=O)C(C)C(O)C(C)C(O)C(C)/C=C/C=C(/C)C(=O)N3)O5)CC1` (stereo not drawn), in the test on Staphylococcus aureus, it took 0.15 µg/mL (≈ 0.158 µM) to inhibit growth (MIC). In addition, the Activity in the test on Rattus norvegicus [4] is given as -56%; in the test with Rattus norvegicus [5] it was -68%; with Rattus norvegicus [6], -53%.

In the case of `CCC1CCN(c2c3c(O)c4c(O)c(C)c5c(c4c2O)C(=O)C(C)(O/C=C/C(OC)C(C)C(OC(C)=O)C(C)C(O)C(C)C(O)C(C)/C=C/C=C(/C)C(=O)N3)O5)CC1` (stereo not drawn), in the test on Staphylococcus aureus, the MIC is < 0.1 µg/mL. The figures for the Activity in the test with Rattus norvegicus [4], in the test with Rattus norvegicus [5] and with Rattus norvegicus [6] were -57%, -51% and -61%, respectively.

Molecule `COC1/C=C/OC2(C)Oc3c(C)c(O)c4c(O)c(c(N5CCN(Cc6ccc(C(C)(C)C)cc6)CC5)c(O)c4c3C2=O)NC(=O)/C(C)=C\C=C\C(C)C(O)C(C)C(O)C(C)C(OC(C)=O)C1C` (stereo not drawn) registered an MIC in the test with Staphylococcus aureus of 0.5 µg/mL (≈ 0.539 µM). The Activity in the test on Rattus norvegicus [4] is given as -70%; in the test with Rattus norvegicus [5], -70%; in the test with Rattus norvegicus [6], -71%.

`COC1/C=C/OC2(C)Oc3c(C)c(O)c4c(O)c(c(N5CCN(Cc6c(C)cc(C)cc6C)CC5)c(O)c4c3C2=O)NC(=O)C(C)CCCC(C)C(O)C(C)C(O)C(C)C(OC(C)=O)C1C` (stereo not drawn): the Activity with Rattus norvegicus [1] is -59%; in the test on Rattus norvegicus [2] it was -40%; with Rattus norvegicus [3], -36%. The molecule also gave an MIC in the test with Staphylococcus aureus of 0.2 µg/mL (≈ 0.218 µM). In addition, in test [7], the IC50 was found to be 6.5 µg/mL (≈ 7.08 µM).

Turning to `COC1/C=C/OC2(C)Oc3c(C)c(O)c4c(O)c(c(N5CCC(CO)CC5)c(O)c4c3C2=O)NC(=O)/C(C)=C\C=C\C(C)C(O)C(C)C(O)C(C)C(OC(C)=O)C1C` (stereo not drawn), in the test with Staphylococcus aureus, the minimal inhibitory concentration (MIC) is < 0.1 µg/mL. Besides, the values for the Activity in the test on Rattus norvegicus [4], in the test with Rattus norvegicus [5] and in the test with Rattus norvegicus [6] were -14%, -7% and -10%, respectively.

With `COC1/C=C/OC2(C)Oc3c(C)c(O)c4c(O)c(c(N5CCC(C)CC5)c(O)c4c3C2=O)NC(=O)/C(C)=C\C=C\C(C)C(O)C(C)C(O)C(C)C(OC(C)=O)C1C` (stereo not drawn), the MIC against Staphylococcus aureus is < 0.1 µg/mL. In addition, the figures for the Activity in the test on Rattus norvegicus [4], in the test on Rattus norvegicus [5] and with Rattus norvegicus [6] were -23%, 23% and -30%, respectively.

In turn, `COC1/C=C/OC2(C)Oc3c(C)c(O)c4c(O)c(c(N5CCC(Cc6ccccc6)CC5)c(O)c4c3C2=O)NC(=O)/C(C)=C\C=C\C(C)C(O)C(C)C(O)C(C)C(OC(C)=O)C1C` (stereo not drawn) showed an MIC against Staphylococcus aureus of 0.04 µg/mL (≈ 0.0459 µM). Further, the figures for the Activity with Rattus norvegicus [4], in the test on Rattus norvegicus [5] and with Rattus norvegicus [6] were -53%, -66% and -51%, respectively.

Turning to `COC1/C=C/OC2(C)Oc3c(C)c(O)c4c(O)c(c(N5CCC(O)CC5)c(O)c4c3C2=O)NC(=O)/C(C)=C\C=C\C(C)C(O)C(C)C(O)C(C)C(OC(C)=O)C1C` (stereo not drawn), the MIC in the test with Staphylococcus aureus is < 0.1 µg/mL. Also, the Activity with Rattus norvegicus [4] is 0%; with Rattus norvegicus [5] it was 13%; in the test on Rattus norvegicus [6] it was -3%.

As for `COC1/C=C/OC2(C)Oc3c(C)c(O)c4c(O)c(c(N5CCN(Cc6c(C)cc(C)cc6C)CC5)c(O)c4c3C2=O)NC(=O)/C(C)=C\C=C\C(C)C2OC(C)(C)OC(C2C)C(C)C(OC(C)=O)C1C` (stereo not drawn), the Activity is -6% in the test on Rattus norvegicus [1], -14% in the test with Rattus norvegicus [2] and -27% in the test on Rattus norvegicus [3]. In the test with Staphylococcus aureus, this molecule showed an MIC of 8 µg/mL (≈ 8.38 µM).

As to `COC1/C=C/OC2(C)Oc3c(C)c(O)c4c(O)c(c(N5CCC(C(C)C)CC5)c(O)c4c3C2=O)NC(=O)/C(C)=C\C=C\C(C)C(O)C(C)C(O)C(C)C(OC(C)=O)C1C` (stereo not drawn), the MIC against Staphylococcus aureus is < 0.1 µg/mL. For the same molecule, the results for the Activity in the test with Rattus norvegicus [4], in the test with Rattus norvegicus [5] and in the test on Rattus norvegicus [6] were -61%, -54% and -61%, respectively.
